Assay results pooled from the literature.
Lines come from different studies, so protocols differ.
Cell line: MCF7
Read-out: cell growth or viability

| SMILES | assay | setting | IC50 [µM] |
| --- | --- | --- | --- |
| Cc1nc(Nc2ccc3c(c2)/C(=C/c2ccccc2C)C(=O)N3)c2ccccc2n1 | MTT |  | > 50 |
| Cc1ccc(-c2cc(-c3ccc(Cl)cc3)c3c(=O)n(C)c(=O)n(C)c3n2)cc1 | MTT | 48 h | 7.49 |
| Nc1ccccc1OC(=O)C=Cc1ccc(O)c(O)c1 | MTT |  | 22.3 |
| Cc1nc(N(C)c2ccc3c(c2)/C(=C/c2ccccc2Cl)C(=O)N3C)c2ccccc2n1 | MTT |  | 10.8 |
| Cc1nc2ccc(CN(C)c3ccc(C(=O)N[C@@H](CCC(=O)O)C(=O)O)s3)cc2c(=O)[nH]1 | MTT | 48 h | 1.98 |
| CCNCCCn1c2c(c3cc(OC)c(OC)cc3c1=O)C(=O)c1cc3c(nc1-2)OCO3 |  | 72 h | 0.262 |
| Cc1nc(Nc2ccc3c(c2)/C(=C/c2ccccc2)C(=O)N3C)c2ccccc2n1 | MTT |  | 28.8 |
| COc1ccc(-c2cc(-c3c(OC)cccc3OC)c3c(=O)[nH]c(=O)[nH]c3n2)cc1 | MTT | 48 h | 32.3 |
| C=CC(=O)Nc1cc(Nc2nccc(-c3cn(C)c4ccccc34)n2)c(OC)cc1N(C)CCN(C)C | MTS | 72 h | 8.34 |
| COc1ccc(-c2cc(-c3ccccc3Cl)c3c(=O)n(C)c(=O)n(C)c3n2)cc1 | MTT | 48 h | 21.5 |
| CC(C)NCC(COc1cccc2ccccc12)OC(=O)C=Cc1ccc(O)c(O)c1 (centres unmarked) | MTT |  | 5.37 |
| Cc1nc(Nc2ccc3c(c2)C(C)(C)C(=O)N3C)c2ccccc2n1 | MTT |  | 36.3 |
| Cc1ccc(-c2cc(-c3c(Cl)cccc3Cl)c3c(=O)n(C)c(=O)n(C)c3n2)cc1 | MTT | 48 h | 6.41 |
| CC(C)CS(=O)(=O)NCc1cccc(-c2ccc3c(NC(=O)CC4CC4)n[nH]c3c2)c1 | ATP luminescence | 48 h | 42 |
| Cc1nc(Nc2ccc3c(c2)/C(=C/c2ccccc2)C(=O)N3Cc2ccccc2)c2ccccc2n1 | MTT |  | 11.6 |
| COc1cc2c3c(n(CCCN4CCOCC4)c(=O)c2cc1OC)-c1nc2c(cc1C3=O)OCO2 |  | 72 h | 0.936 |
| COc1cc2ncnc(N(C)c3ccc4c(c3)/C(=C/c3ccccc3)C(=O)N4C)c2cc1OC (mixture of isomers) | MTT |  | 9.38 |
| CN(Cc1cnc2nc(N)nc(N)c2n1)c1ccc(C(=O)N[C@@H](CCC(=O)O)C(=O)O)cc1 | MTT |  | 19 |
| COc1ccc(-c2cc(-c3ccccc3Cl)c3c(=O)[nH]c(=O)[nH]c3n2)cc1 | MTT | 48 h | 17.5 |
| COc1cc2c3c(n(CCCNCCO)c(=O)c2cc1OC)-c1nc2c(cc1C3=O)OCO2 |  | 72 h | 0.369 |
